{"source": "ChEMBL document CHEMBL1153864", "about": "“Phase transfer catalyzed synthesis of bis-quinolines: antileishmanial activity in experimental visceral leishmaniasis and in vitro antibacterial evaluation” (Eur J Med Chem, 2009)", "key": {"[1]": {"system": "Mus musculus", "assay": "Toxicity in BALB/c mouse assessed as effect on serum glutamate oxaloacetate transaminase levels at 12.5 mg/kg, ip administered two times per week for 4 weeks", "format": "organism-based", "parameters": "dose 12.5 mg/kg, route intraperitoneal", "conditions": "in vivo, 672 h", "procedure,_shortened": "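Normal BALB/c mice were dosed ip twice per week for 4 weeks. Blood was collected one month after treatment, and serum SGPT and SGOT (IU/l) and blood urea (mg/dl) were measured with commercial kits and compared with untreated normal mice.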"}, "[2]": {"system": "Escherichia coli", "assay": "Antibacterial activity against Escherichia coli K-12 Row at 5 ug/ml after 24 hrs by agar dilution method", "format": "functional, organism-based", "procedure,_shortened": "(§1)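 Agar dilution MIC. Compound dissolved in sterile 0.2% DMSO, diluted in distilled water and mixed into molten nutrient agar (pH 7.2–7.4) at 5, 10, 25, 50; plate with 0.2% DMSO as control. Gram-positives grown 18 h in nutrient broth, Gram-negatives in peptone water. Stationary-phase suspension set to 0.5 McFarland, diluted 1:100, spot-inoculated at about 10^5 CFU per loopful. Plates held 24 h at 37 °C (up to 72 h if needed). MIC is the lowest level with no growth.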"}, "[3]": {"system": "Escherichia coli", "assay": "Antibacterial activity against Escherichia coli ATCC 25938 at 5 ug/ml after 24 hrs by agar dilution method", "format": "functional, organism-based", "procedure,_shortened": "as §1"}, "[4]": {"system": "Leishmania donovani", "assay": "Antileishmanial activity against Leishmania donovani MHOM/IN/1983/AG83 promastigotes infected BALB/c mouse assessed as reduction in liver parasite burden at 12.5 mg/kg, ip administered two times per week for 4 weeks relative to control", "format": "functional", "parameters": "scale not given: the % may be the effect or the level left", "conditions": "route intraperitoneal", "procedure,_shortened": "(§2)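 BALB/c mice (4-6 weeks) were infected iv with 2 × 10^7 freshly transformed promastigotes. One month later, groups were dosed ip in 0.2% Tween 80 in PBS (0.02 M), twice weekly for one month (8 doses); controls got vehicle only. Mice were killed one month post-treatment and spleen and liver were weighed. Parasite load came from Giemsa impression smears as organ weight (mg) × amastigotes per cell nucleus × 2 × 10^5. Values are mean ± S.E. of 5 mice; unpaired t-test.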"}, "[5]": {"system": "Salmonella typhimurium", "assay": "Antibacterial activity against Salmonella Typhimurium NCTC 74 at 25 ug/ml after 24 hrs by agar dilution method", "format": "functional, organism-based", "conditions": "Salmonella enterica subsp. enterica serovar Typhimurium", "procedure,_shortened": "as §1"}, "[6]": {"system": "Bacillus licheniformis", "assay": "Antibacterial activity against […] Bacillus licheniformis NCTC 10341 at 5 ug/ml after 24 hrs by agar dilution method", "format": "functional, organism-based", "procedure,_shortened": "as §1"}, "[7]": {"system": "Leishmania donovani", "assay": "Antileishmanial activity against Leishmania donovani MHOM/IN/1983/AG83 promastigotes assessed as induction of vacuolization at 2 ug/ml after 2 hrs by transmission electron microscopy", "format": "functional, organism-based", "procedure,_shortened": "(§3)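 Log-phase promastigotes, grown at 22 °C in M199 with 10% FBS, were exposed for 2 h to the compound; controls received 0.1% DMSO alone. Cells were then sectioned, stained on copper grids with uranyl acetate and lead acetate for 10-15 min each, and examined by TEM for ultrastructural changes.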"}, "[8]": {"system": "Bacillus licheniformis", "assay": "Antibacterial activity against […] Bacillus licheniformis NCTC 10341 at 50 ug/ml after 24 hrs by agar dilution method", "format": "functional", "conditions": "NCTC 10341, 24 h", "procedure,_shortened": "as §1"}, "[9]": {"system": "Escherichia coli", "assay": "Antibacterial activity against Escherichia coli ATCC 25938 at 25 ug/ml after 24 hrs by agar dilution method", "format": "functional, organism-based", "procedure,_shortened": "as §1"}, "[10]": {"system": "Escherichia coli", "assay": "Antibacterial activity against Escherichia coli K-12 Row at 10 ug/ml after 24 hrs by agar dilution method", "format": "functional, organism-based", "procedure,_shortened": "as §1"}, "[11]": {"system": "Pseudomonas aeruginosa", "assay": "Antibacterial activity against Pseudomonas aeruginosa ATCC 27853 at 5 ug/ml after 24 hrs by agar dilution method", "format": "functional, organism-based", "procedure,_shortened": "as §1"}, "[12]": {"system": "Vibrio cholerae", "assay": "Antibacterial activity against Vibrio cholerae 582 after 24 hrs by agar dilution method", "format": "functional", "conditions": "Vibrio cholerae, 582, 24 h"}, "[13]": {"system": "Salmonella typhimurium", "assay": "Antibacterial activity against Salmonella Typhimurium NCTC 74 at 5 ug/ml after 24 hrs by agar dilution method", "format": "functional, organism-based", "conditions": "Salmonella enterica subsp. enterica serovar Typhimurium", "procedure,_shortened": "as §1"}, "[14]": {"system": "Vibrio cholerae", "assay": "Antibacterial activity against Vibrio cholerae 569B at 25 ug/ml after 24 hrs by agar dilution method", "format": "functional"}, "[15]": {"system": "Proteus mirabilis", "assay": "Antibacterial activity against Proteus mirabilis 7 at 5 ug/ml after 24 hrs by agar dilution method", "format": "functional, organism-based", "procedure,_shortened": "as §1"}, "[16]": {"system": "Leishmania donovani", "assay": "Antileishmanial activity against Leishmania donovani MHOM/IN/1983/AG83 promastigotes infected BALB/c mouse assessed as reduction in liver parasite burden at 5.5 mg/kg, ip administered two times per week for 4 weeks relative to control", "format": "functional", "parameters": "scale not given: the % may be the effect or the level left", "conditions": "route intraperitoneal", "procedure,_shortened": "as §2"}, "[17]": {"system": "Proteus mirabilis", "assay": "Antibacterial activity against Proteus mirabilis 175 after 24 hrs by agar dilution method", "format": "functional", "conditions": "Proteus mirabilis, 175, 24 h", "procedure,_shortened": "as §1"}, "[18]": {"system": "Staphylococcus aureus", "assay": "Antibacterial activity against Staphylococcus aureus ML6 ug/ml after 24 hrs by agar dilution method", "format": "functional", "conditions": "ML6, 24 h", "procedure,_shortened": "as §1"}, "[19]": {"system": "Shigella dysenteriae", "assay": "Antibacterial activity against Shigella dysenteriae 7 NCTC 519/66 at 25 ug/ml after 24 hrs by agar dilution method", "format": "functional", "conditions": "7 NCTC 519/66, 24 h"}, "[20]": {"system": "Staphylococcus aureus", "assay": "Antibacterial activity against Staphylococcus aureus ML145 at 10 ug/ml after 24 hrs by agar dilution method", "format": "functional", "conditions": "ML145, 24 h", "procedure,_shortened": "as §1"}, "[21]": {"system": "Escherichia coli", "assay": "Antibacterial activity against Escherichia coli ATCC 25938 after 24 hrs by agar dilution method", "format": "functional", "conditions": "ATCC 25938, 24 h", "procedure,_shortened": "as §1"}, "[22]": {"system": "Pseudomonas aeruginosa", "assay": "Antibacterial activity against Pseudomonas aeruginosa ATCC 27853 after 24 hrs by agar dilution method", "format": "functional", "conditions": "ATCC 27853, 24 h", "procedure,_shortened": "as §1"}, "[23]": {"system": "Vibrio cholerae", "assay": "Antibacterial activity against Vibrio cholerae 569B at 10 ug/ml after 24 hrs by agar dilution method", "format": "functional, organism-based"}, "[24]": {"system": "Leishmania donovani", "assay": "Antileishmanial activity against Leishmania donovani MHOM/IN/1983/AG83 promastigotes assessed as induction of chromatin condensation at 11.5 ug/ml after 2 hrs by transmission electron microscopy", "format": "functional, organism-based"}, "[25]": {"system": "Proteus mirabilis", "assay": "Antibacterial activity against Proteus mirabilis 7 at 50 ug/ml after 24 hrs by agar dilution method", "format": "functional", "conditions": "Proteus mirabilis, 7, 24 h", "procedure,_shortened": "as §1"}, "[26]": {"system": "Shigella dysenteriae", "assay": "Antibacterial activity against Shigella dysenteriae 6 NCTC 100/54 at 10 ug/ml after 24 hrs by agar dilution method", "format": "functional, organism-based"}, "[27]": {"system": "Leishmania donovani", "assay": "Antileishmanial activity against Leishmania donovani MHOM/IN/1983/AG83 promastigotes infected BALB/c mouse assessed as spleen weight at 12.5 mg/kg, ip administered two times per week for 4 weeks", "format": "functional", "conditions": "route intraperitoneal", "procedure,_shortened": "as §2"}, "[28]": {"system": "Vibrio cholerae", "assay": "Antibacterial activity against Vibrio cholerae 582 at 10 ug/ml after 24 hrs by agar dilution method", "format": "functional", "conditions": "Vibrio cholerae, 582, 24 h"}, "[29]": {"system": "Leishmania donovani", "assay": "Antileishmanial activity against Leishmania donovani MHOM/IN/1983/AG83 promastigotes assessed as induction of membrane blebbing at 11.5 ug/ml after 2 hrs by transmission electron microscopy", "format": "functional, organism-based", "procedure,_shortened": "as §3"}, "[30]": {"system": "Bacillus licheniformis", "assay": "Antibacterial activity against […] Bacillus licheniformis NCTC 10341 at 10 ug/ml after 24 hrs by agar dilution method", "format": "functional, organism-based", "procedure,_shortened": "as §1"}, "[31]": {"system": "Staphylococcus aureus", "assay": "Antibacterial activity against Staphylococcus aureus ML6 at 25 ug/ml after 24 hrs by agar dilution method", "format": "functional", "conditions": "ML6, 24 h", "procedure,_shortened": "as §1"}, "[32]": {"system": "Pseudomonas aeruginosa", "assay": "Antibacterial activity against Pseudomonas aeruginosa ATCC 27853 at 10 ug/ml after 24 hrs by agar dilution method", "format": "functional, organism-based", "procedure,_shortened": "as §1"}, "[33]": {"system": "Leishmania donovani", "assay": "Antileishmanial activity against Leishmania donovani MHOM/IN/1983/AG83 promastigotes infected BALB/c mouse assessed as liver weight at 5.5 mg/kg, ip administered two times per week for 4 weeks", "format": "functional", "conditions": "route intraperitoneal", "procedure,_shortened": "as §2"}, "[34]": {"system": "Staphylococcus aureus", "assay": "Antibacterial activity against Staphylococcus aureus ML6 at 10 ug/ml after 24 hrs by agar dilution method", "format": "functional", "conditions": "ML6, 24 h", "procedure,_shortened": "as §1"}}, "note": "Calls of active or inactive are those of the source. No cut-off for these calls is given here.", "data": [{"smiles": "Clc1ccc(OCOc2ccc(Cl)c3cccnc23)c2ncccc12", "values": [{"measurement": "Activity", "setting": "[1]", "result": "Non-toxic"}, {"measurement": "Activity", "setting": "[2]", "result": "inactive"}, {"measurement": "Activity", "setting": "[3]", "result": "inactive"}, {"measurement": "Activity", "setting": "[4]", "result": 98.49, "unit": "%"}, {"measurement": "Activity", "setting": "[5]", "result": "inactive"}, {"measurement": "Activity", "setting": "[6]", "result": "inactive"}, {"measurement": "Activity", "setting": "[7]", "result": "Active"}, {"measurement": "inhibition at 50 µg/mL", "setting": "[8]", "result": 100, "unit": "%"}, {"measurement": "Activity", "setting": "[9]", "result": "inactive"}, {"measurement": "Activity", "setting": "[10]", "result": "inactive"}, {"measurement": "Activity", "setting": "[11]", "result": "inactive"}, {"measurement": "MIC", "setting": "[12]", "result": 5, "unit": "µg/mL"}, {"measurement": "Activity", "setting": "[13]", "result": "inactive"}, {"measurement": "inhibition at 25 µg/mL", "setting": "[14]", "result": 100, "unit": "%"}, {"measurement": "Activity", "setting": "[15]", "result": "inactive"}, {"measurement": "Activity", "setting": "[16]", "result": 78, "unit": "%"}, {"measurement": "MIC", "setting": "[17]", "result": 50, "unit": "µg/mL"}, {"measurement": "MIC", "setting": "[18]", "result": 10, "unit": "µg/mL"}, {"measurement": "inhibition at 25 µg/mL", "setting": "[19]", "result": 100, "unit": "%"}, {"measurement": "inhibition at 10 µg/mL", "setting": "[20]", "result": 100, "unit": "%"}, {"measurement": "MIC", "setting": "[21]", "result": 50, "unit": "µg/mL"}, {"measurement": "MIC", "setting": "[22]", "result": 25, "unit": "µg/mL"}, {"measurement": "Activity", "setting": "[23]", "result": "inactive"}, {"measurement": "Activity", "setting": "[24]", "result": "Active"}, {"measurement": "inhibition at 50 µg/mL", "setting": "[25]", "result": 100, "unit": "%"}, {"measurement": "Activity", "setting": "[26]", "result": "inactive"}, {"measurement": "Activity", "setting": "[27]", "result": 90, "unit": "mg"}, {"measurement": "inhibition at 10 µg/mL", "setting": "[28]", "result": 100, "unit": "%"}, {"measurement": "Activity", "setting": "[29]", "result": "Active"}, {"measurement": "Activity", "setting": "[30]", "result": "inactive"}, {"measurement": "inhibition at 25 µg/mL", "setting": "[31]", "result": 100, "unit": "%"}, {"measurement": "Activity", "setting": "[32]", "result": "inactive"}, {"measurement": "Activity", "setting": "[33]", "result": 1120, "unit": "mg"}, {"measurement": "inhibition at 10 µg/mL", "setting": "[34]", "result": 100, "unit": "%"}]}]}
